# Source: ChEMBL document CHEMBL4834426, “Antimalarial Benzimidazole Derivatives Incorporating Phenolic Mannich Base Side Chains Inhibit Microtubule and Hemozoin Formation: Structure-Activity Relationship and In Vivo Oral Efficacy Studies” (J Med Chem, 2021)
# Activity calls are given as the source filed them. The rule behind the calls is not given here.
# Tests used:
# Hemozoin = test: Inhibition of Beta-hematin in early ring stage Plasmodium falciparum parasitized red blood cells assessed as hemozoin formation formation after 32 hrs by Giemsa staining based haemocytometric counting method
# [1] = tested on: Plasmodium falciparum NF54; test: Inhibition of tubulin polymerization in asexual stage (II) Plasmodium falciparum NF54 early gametocytes at 2400 nM incubated for 24 hrs by tubulin tracker Oregon Green staining method
# Method in brief: (§1)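 Treatment at 600 nM for asexual parasites (~1% parasitemia, 5% hematocrit, sorbitol-synchronized rings) or 2400 nM for early gametocytes (~2% gametocytemia, 2% hematocrit, 20% I/60% II/20% III). 24 h at 37 °C, 90% N₂/5% CO₂/5% O₂, DMSO <0.1%. Stained with 250 nM Tubulin Tracker Oregon Green 488 for 30 min and Hoechst (100 nM) for 10 min. PBS-washed, imaged live by confocal microscopy. Colchicine (20 μM) positive control.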
# [2] = Metabolic stability in rat liver microsomes assessed as compound remaining at 1 uM incubated for 30 mins by LC-MS/MS analysis; type: ADME, Microsome; details: read-out: Stabilty
# Method in brief: (§2)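 Single-point design: 1 μM compound with 0.4 mg/mL liver microsomes in 0.1 M phosphate buffer pH 7.4 for 30 min. Quenched with ice-cold acetonitrile containing carbamazepine internal standard, centrifuged, analyzed by LC−MS/MS. Percent remaining from internal-standard-corrected peak areas at 30 min versus 0 min. Propranolol, midazolam and MMV390048 as controls.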
# Plasmodium berghei = test: Antimalarial activity against GFP-transfected Plasmodium berghei ANKA infected in NMRI mouse model assessed as reduction in parasitemia at 50 mg/kg, po dosed 4 times relative to control; type: functional; design: scale not given: the % may be the effect or the level left
# Method in brief: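 Mice (n = 3) infected with GFP-transfected P. berghei ANKA. Compound in 70% Tween-80/30% ethanol, diluted 10-fold in water, given orally at 4, 24, 48 and 72 h post-infection. Blood taken day 4 (96 h); parasitemia by flow cytometry, detection limit 0.1%. Activity = difference in mean % parasitemia between control and treated, as % of control.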
# Plasmodium falciparum [3] = test: Antiplasmodial activity against […] Plasmodium falciparum NF54 early gametocytes transfected with GFP-Luc […] incubated for 48 hrs by microscopy based luciferase reporter gene assay relative to control; type: functional, organism-based; details: NF54, 48 h
# Method in brief: (§3)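 Transgenic NF54-Pfs16-GFP-Luc gametocytes, read by luciferase reporter. Early assays were set up on day 5 (50% stage II/50% stage III) and late assays on day 10 (40% stage IV/60% stage V). Luciferin was added to lysates at room temperature and bioluminescence read. Methylene blue (5 μM) was the reference. Single-point screens at 1 and 5 μM used n=1 in technical triplicate. IC₅₀ came from a normalized nonlinear fit, n≥3 in triplicate.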
# Plasmodium falciparum [4] = test: Antiplasmodial activity against […] Plasmodium falciparum NF54 late gametocytes transfected with GFP-Luc […] at 5 uM incubated for 48 hrs by microscopy based luciferase reporter gene assay relative to control; type: functional
# Method in brief: (§4)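 NF54-Pfs16-GFP-Luc gametocytes, assays set up day 5 (early, stage II/III) or day 10 (late, stage IV/V). Culture at 2−3% gametocytemia, 1.5% hematocrit, 48 h drug exposure at 37 °C under 90% N₂/5% O₂/5% CO₂. Lysates mixed with luciferin; bioluminescence read with 10 s integration. Dual-point: one biological repeat in technical triplicate. Methylene blue (5 μM) reference.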
# CHO = test: Cytotoxicity against CHO cells assessed as inhibition of cell viability by MTT assay; type: cell-based; details: Cricetulus griseus
# [5] = Metabolic stability in mouse liver microsomes assessed as compound remaining at 1 uM incubated for 30 mins by LC-MS/MS analysis; type: ADME, Microsome; details: read-out: Stabilty; method in brief: as §2
# [6] = tested on: Plasmodium falciparum NF54; test: Inhibition of tubulin polymerization in asexual blood stage Plasmodium falciparum NF54 at 600 nM incubated for 24 hrs by tubulin tracker Oregon Green staining method; method in brief: as §1
# [7] = AUC (0 to t) in Balb/c mouse at 10 mg/kg, po measured up to 24 hrs by LC-MS/MS analysis; type: ADME, organism-based; design: dose 10 mg/kg, time <=24; details: in vivo
# Method in brief: (§5)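 Male Balb/c mice, not fasted, food and water ad libitum; single oral dose. Tail-vein blood into heparinized tubes at 0.5, 1, 3, 5, 7, 9 and 24 h, stored at −80 °C. Whole blood protein-precipitated with acetonitrile containing internal standard, analyzed by LC−MS/MS (LOQ 2 ng/mL). Parameters by noncompartmental analysis with curve stripping. Mean of three mice per point.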
# Plasmodium falciparum [8] = test: Antiplasmodial activity against […] Plasmodium falciparum NF54 late gametocytes transfected with GFP-Luc […] at 1 uM incubated for 48 hrs by microscopy based luciferase reporter gene assay relative to control; type: functional; method in brief: as §4
# Plasmodium falciparum [9] = test: Antiplasmodial activity against […] Plasmodium falciparum NF54 early gametocytes transfected with GFP-Luc […] at 5 uM incubated for 48 hrs by microscopy based luciferase reporter gene assay relative to control; type: functional; method in brief: as §4
# Plasmodium falciparum [10] = test: Antimalarial activity against asexual blood stage multi drug-resistant Plasmodium falciparum K1 infected in erythrocytes assessed as reduction in parasitemia incubated up to 72 hrs by [3H]hypoxanthine incorporation assay; type: functional, organism-based
# Method in brief: (§6)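 [³H]-Hypoxanthine incorporation assay (modified) on asexual blood-stage P. falciparum in vitro. IC₅₀ values are means of ≥2 independent experiments.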
# Plasmodium falciparum [11] = test: Antimalarial activity against asexual blood stage drug-sensitive Plasmodium falciparum NF54 infected in erythrocytes assessed as reduction in parasitemia incubated up to 72 hrs by [3H]hypoxanthine incorporation assay; type: functional, organism-based; method in brief: as §6
# [12] = Selectivity index, ratio of IC50 for Cytotoxicity against CHO cells assessed as inhibition of cell viability by MTT assay to IC50 for antimalarial activity against asexual blood stage Plasmodium falciparum NF54 assessed as reduction in parasitemia incubated up to 72 hrs by [3H]hypoxanthine incorporation assay; type: toxicity, cell-based; details: hamster, read-out: Selectivity Index
# Method in brief: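 Selectivity index is IC₅₀(CHO)/IC₅₀(NF54). […] IC₅₀ came from nonlinear dose-response fitting. Parasite IC₅₀ came from the [³H]-hypoxanthine assay.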
# [13] = Volume of distribution in Balb/c mouse at 3 mg/kg, iv measured up to 24 hrs by LC-MS/MS analysis; type: ADME, organism-based; details: in vivo
# Method in brief: (§7)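 Intravenous dosing in male Balb/c mice, fed ad libitum. Tail-vein blood sampled into heparinized tubes at 0.17, 0.5, 1, 3, 5, 7, 9 and 24 h, frozen at −80 °C. Blood extracted by acetonitrile protein precipitation with internal standard; LC−MS/MS quantitation, LOQ 2 ng/mL. Noncompartmental analysis based on curve stripping.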
# Plasmodium falciparum [14] = test: Antiplasmodial activity against […] Plasmodium falciparum NF54 late gametocytes transfected with GFP-Luc […] incubated for 48 hrs by microscopy based luciferase reporter gene assay relative to control; type: functional, organism-based; details: NF54, 48 h; method in brief: as §3
# [15] = Tmax in Balb/c mouse at 10 mg/kg, po measured up to 24 hrs by LC-MS/MS analysis; type: ADME, organism-based; details: in vivo; method in brief: as §5
# [16] = Clearance in Balb/c mouse at 3 mg/kg, iv measured up to 24 hrs by LC-MS/MS analysis; type: ADME, organism-based; details: in vivo; method in brief: as §7
# [17] = Half life in Balb/c mouse at 3 mg/kg, iv measured up to 24 hrs by LC-MS/MS analysis; type: ADME, organism-based; details: in vivo; method in brief: as §7
# [18] = Oral bioavailability in Balb/c mouse at 10 mg/kg measured up to 24 hrs by LC-MS/MS analysis; type: ADME, organism-based; details: in vivo; method in brief: as §5
compound,measurement,setting,value
CCNCc1cc(Cl)cc(Nc2nc3cc(F)c(F)cc3n2Cc2ccc(C(F)(F)F)cc2)c1O,Activity,Hemozoin,inactive
same,inhibition,[1],Active
same,"remaining at 0.5 h, 1 µM",[2],98%
same,Activity,Plasmodium berghei,98%
same,IC50,Plasmodium falciparum [3],460 nM
same,inhibition at 5 µM,Plasmodium falciparum [4],0%
same,IC50,CHO,> 50 µM
same,"remaining at 0.5 h, 1 µM",[5],86%
same,inhibition,[6],Active
same,AUCt,[7],321 µmol·min/L
same,inhibition at 1 µM,Plasmodium falciparum [8],0%
same,inhibition at 5 µM,Plasmodium falciparum [9],91%
same,IC50,Plasmodium falciparum [10],80 nM
same,IC50,Plasmodium falciparum [11],190 nM
same,selectivity ratio at 72 h,[12],> 263
same,Vd,[13],6.9 L/kg
same,IC50,Plasmodium falciparum [14],> 5 µM
same,Tmax,[15],2.8 h
same,clearance,[16],12.6 mL/min/kg
same,half-life,[17],378 min
same,bioavailability,[18],24%
